Measurements: ChEMBL document CHEMBL1153354, “Amide-containing diketoacids as HIV-1 integrase inhibitors: synthesis, structure-activity relationship analysis, and biological activity” (Bioorg Med Chem, 2009)

Key:
[1] = molecular target: T1, Human immunodeficiency virus type 1 integrase (Human immunodeficiency virus 1, UniProt Q7ZJM1); test: Inhibition of HIV1 integrase strand transfer activity
Method in brief: (§1)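 Wild-type IN (200 nM final) preincubated with inhibitor 30 min at 30 °C in buffer of 50 mM NaCl, 1 mM HEPES pH 7.5, 50 μM EDTA, 50 μM DTT, 10% glycerol, 7.5 mM MnCl2, 0.1 mg/mL BSA, 10 mM 2-mercaptoethanol, 10% DMSO, 25 mM MOPS pH 7.2. Then 20 nM 5'-32P-labeled linear oligonucleotide substrate added, 1 h further. Quenched with formamide/EDTA loading dye.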

[2] = molecular target: T1, Human immunodeficiency virus type 1 integrase; test: Inhibition of HIV1 integrase 3' processing activity; method in brief: as §1

T1 sequence (Q7ZJM1 whole entry): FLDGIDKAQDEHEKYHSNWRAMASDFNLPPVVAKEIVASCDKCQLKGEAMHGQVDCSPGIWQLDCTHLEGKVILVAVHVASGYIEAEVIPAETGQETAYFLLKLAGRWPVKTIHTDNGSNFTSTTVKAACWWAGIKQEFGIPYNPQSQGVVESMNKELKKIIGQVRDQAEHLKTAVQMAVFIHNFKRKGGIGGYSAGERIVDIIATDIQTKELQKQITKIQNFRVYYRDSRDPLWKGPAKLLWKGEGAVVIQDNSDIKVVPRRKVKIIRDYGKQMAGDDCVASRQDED

| IC50 [1] [µM] | IC50 [2] [µM] | Structure (SMILES) |
| --- | --- | --- |
| 10 | 48 | Cc1cccc(C(=O)Nc2cccc(C(=O)/C=C(\O)C(=O)O)c2)c1O |
| 19 | 95 | COc1ccc(C(=O)Nc2cccc(C(=O)/C=C(\O)C(=O)O)c2)cc1 |
| 18 | 92 | O=C(O)/C(O)=C/C(=O)c1cccc(NC(=O)c2ccccc2Cl)c1 |
| 13 | 73 | COc1ccccc1C(=O)Nc1cccc(C(=O)/C=C(\O)C(=O)O)c1 |
| 12 | 69 | COc1cccc(C(=O)Nc2cccc(C(=O)/C=C(\O)C(=O)O)c2)c1 |
| 11 | 42 | COc1cc(/C=C/C(=O)Nc2cccc(C(=O)/C=C(\O)C(=O)O)c2)ccc1O |
| 7 | 22 | O=C(/C=C/c1ccc(F)cc1)Nc1cccc(C(=O)/C=C(\O)C(=O)O)c1 |
| 4 | 18 | O=C(/C=C/c1ccc(Cl)cc1)Nc1cccc(C(=O)/C=C(\O)C(=O)O)c1 |
| 33 | > 100 | O=C(O)/C(O)=C/C(=O)c1cccc(NC(=O)c2ccco2)c1 |
| 11 | 41 | O=C(O)/C(O)=C/C(=O)c1cccc(NC(=O)c2ccccc2O)c1 |
| 2 | 8 | O=C(O)/C(O)=C/C(=O)c1cccc(NC(=O)c2cc([N+](=O)[O-])cc([N+](=O)[O-])c2O)c1 |
| 7 | 56 | O=C(Cc1ccccc1)Nc1cccc(C(=O)/C=C(\O)C(=O)O)c1 |
| 13 | 81 | O=C(O)/C(O)=C/C(=O)c1cccc(NC(=O)c2ccc(O)cc2)c1 |
| 11 | 30 | COc1ccc(/C=C/C(=O)Nc2cccc(C(=O)/C=C(\O)C(=O)O)c2)cc1 |
| 15 | 57 | O=C(O)/C(O)=C/C(=O)c1cccc(NC(=O)c2cccc(Cl)c2)c1 |
| 31 | > 100 | O=C(O)/C(O)=C/C(=O)c1cccc(NC(=O)c2ccccc2)c1 |
| 7 | 26 | O=C(/C=C/c1ccc(O)cc1)Nc1cccc(C(=O)/C=C(\O)C(=O)O)c1 |
